Rad51 HR inh – human RAD51 strand exchange inhibitors, primary screen, biochemical, fluorescence; inhibition, % at 10 µM; actives 0.085% (n = 200,000); DNA repair protein RAD51 homolog 1 (Homo sapiens), Q06609; hRad51 DNA strand exchange, fluorescence dequenching;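 active means inhibition above 40% at the single screening dose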;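 further: 0% = DMSO control wells and 100% = blanks with heterologous ssDNA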
Target sequence (Q06609 whole entry, looked up): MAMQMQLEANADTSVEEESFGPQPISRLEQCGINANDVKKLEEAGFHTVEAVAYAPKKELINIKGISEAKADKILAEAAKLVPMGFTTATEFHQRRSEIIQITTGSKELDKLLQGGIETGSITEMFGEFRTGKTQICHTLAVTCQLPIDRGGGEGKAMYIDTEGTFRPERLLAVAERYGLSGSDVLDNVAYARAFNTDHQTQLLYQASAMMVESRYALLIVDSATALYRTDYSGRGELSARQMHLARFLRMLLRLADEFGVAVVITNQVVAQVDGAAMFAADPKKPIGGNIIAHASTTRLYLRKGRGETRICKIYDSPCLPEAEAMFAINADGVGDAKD
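Test system: preformed human Rad51 ssDNA filaments; also added: Donor/quencher-labelled 47-bp dsDNA substrate; doses: 10 µM final, single point; times: 37 °C 15-min filament assembly, 30-min compound preincubation, 15-min exchange; detection: FRET fluorescence dequenching, excitation 485 nm, emission 520 nm; read-out basis: Fluorescence-based percent inhibition, control- and blank-normalised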
Calb biofilm kill – clotrimazole potentiators killing C. albicans biofilm, primary screen, 4-compound mixtures; inhibition, % at 7.6 µM; C. albicans biofilm persisters + clotrimazole, fluorescence viability; primary screen in compound mixtures of four per well; actives 0.02% (n = 120,000);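 active means inhibition above 30.3% in the primary screen of four-compound pools, then above 30% when the compound was retested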;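 further: compounds exposed to preformed 24 h biofilms for 48 h; 0% = untreated biofilm control and 100% = clotrimazole plus chlorhexidine kill blank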
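Incubation: 24 h biofilm formation, then 48 h compound exposure, 37 °C | Material: C. albicans biofilms | Buffer or medium: RPMI/MOPS medium, pH 7.0 | Measured by: 2-h Alamar Blue fluorescence, 535/590 nm excitation/emission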
S1P3 antagonist – S1P3 receptor antagonists, primary screen, cell-based | actives 0.27% (n = 170,000) | inhibition, % at 4.98 µM | Sphingosine 1-phosphate receptor 3 (Homo sapiens), Q99500 | CHO S1P3 NFAT-BLA reporter, FRET fluorescence, antagonist mode | AID 485, 2006;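 active means inhibition above the plate cutoff, the mean inhibition of test wells on that plate plus 3 SD, cut at about 28% in these data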;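 further: cells challenged with S1P at its EC80 of 0.8 µM; blue over green emission ratio from cleaved BLA substrate after 4 h stimulation; 0% = S1P-stimulated wells and 100% = unstimulated DMSO-only wells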
Numbers without * were called inactive; / = not tested or not shown. A selection: hits, their analogues and other compounds. The true share with any hit is near 0.31%.

SMILES	Rad51 HR inh	Calb biofilm kill	S1P3 antagonist
O=C(C1CCN(Cc2nc(Cc3cccc(F)c3)no2)CC1)N1CCOCC1	-1.1	17.7	-23.1
O=C(Cn1nnc(-c2ccccc2F)n1)NCc1ccco1	44.4*	10.2	6.2
Cc1cc(NC(=O)CSc2ccc3nnc(CCNS(=O)(=O)c4ccccc4)n3n2)no1	-1.0	15.4	-27.3
CC(=O)c1ccc(N2CCN(c3ncc(C(F)(F)F)cc3Cl)CC2)cc1	19.6	/	/
NNc1ccc(Cl)nn1	-2.2	2.6	-2.8
Cc1cc(NC(=O)CSc2nnc(-c3ccc(Br)o3)n2Cc2ccccc2)no1	-2.1	/	/
Cc1cccc2cc(CN(Cc3ccccc3)C(=O)c3cccc(F)c3)c(Cl)nc12	-6.5	/	/
COC(=O)/C=C1/SC(=NC(=O)c2ccc(F)cc2)NC1=O	10.6	32.4	3.2
Cc1nc(N(C)C)c2sc(=S)n(C)c2n1	-0.7	/	95.9*
COc1ccc(Nc2ccnc3ccccc23)cc1	1.4	/	14.6
CCC1(C)Nc2ccccc2C(=O)N1O (stereo unspecified)	40.7*	/	-28.2
COc1ccccc1OCC(O)Cn1c(=N)n(Cc2ccccc2)c2ccccc21 (stereo unspecified)	6.4	/	/
CCc1ccc(NC(=O)c2cc(-c3ccco3)on2)cc1	-4.1	/	58.6*
Cn1c(Cn2c(=O)sc3ccccc32)nnc1SCC(=O)Nc1ccc(F)cc1	-1.4	/	11.1
CC(=O)Nn1c(-c2ccccc2)cc2ccccc21	85.3*	/	8.5
Cc1ccc(OCCN2CCN(c3ncnc4sc(C)c(C)c34)CC2)cc1	-5.1	/	/
CC(Nc1ccccc1)c1cc(Cl)ccc1O (stereo unspecified)	12.0	9.4	/
COc1cc(OC)cc(C(=O)N[C@H](C(=O)OCC(=O)Nc2sccc2C#N)C(C)C)c1	-39.7	8.7	-7.8
COc1cnc(-c2ccccn2)nc1Oc1ccccc1Cl	-3.9	/	/
COc1ccccc1N1CCN(C(=O)CN(C)S(=O)(=O)c2cc(C)ccc2OC)CC1	1.2	7.0	11.5
O/C(=C\Sc1nnc(Cc2ccccc2)o1)c1ccc(Br)cc1	4.3	/	81.2*
O=c1c2ccccc2[nH]c(=S)n1CCCN1CCN(C2CCCCC2)CC1	2.4	/	70.3*
N#Cc1c(Nc2ccccc2)sc(C(=O)c2ccccc2)c1N	4.6	/	/
CN(/N=C\c1ccc(O)c(O)c1)c1nc(-c2ccccc2)cc(-c2ccccc2)n1	15.2	13.0	8.1
COc1ccccc1OCC(=O)Nc1sc2c(c1C(=O)NCC1CCCO1)CCC2 (stereo unspecified)	-3.5	/	/
SMILES	Rad51 HR inh	Calb biofilm kill	S1P3 antagonist
Oc1ccc2ccccc2c1Br	43.0*	-1.0	0.7
O=C(COc1cccnc1[N+](=O)[O-])Nc1cccc(S(=O)(=O)N2CCOCC2)c1	-1.5	7.5	-12.4
C/C(=C/C(=O)O)C(=O)Nc1cccc(C(F)(F)F)c1	-4.8	11.8	-23.3
Cn1c(=O)c(C(=O)CN2CCOCC2)c(N)n(Cc2ccccc2)c1=O	3.8	/	16.0
Oc1ccc(N=Nc2c(O)ccc3ccccc23)cc1	5.7	/	/
COC(=O)c1c(NC(=O)CN2CCC(C(N)=O)CC2)c2c(C)cccc2n1C	3.2	/	-15.1
COc1ccc(N2C(=O)c3ccccc3NC2(C)C)cc1	-20.6	2.9	-18.5
Clc1ccc(OCCN2CCN(c3ncnc4sccc34)CC2)cc1	-2.4	/	63.7*
O=C(CSc1nnc(-c2ccc(Br)o2)n1Cc1ccccc1)c1ccccc1F	-9.2	/	57.6*
Cc1sc(NC(=O)c2ccco2)c(CN2CCN(c3ccccn3)CC2)c1C	2.4	/	64.5*
CCn1c(N)nc2c1c(=O)n(C)c(=O)n2C	8.5	/	23.9
CC(=O)c1ccc(N2CCN(c3ccc(C(F)(F)F)cn3)CC2)cc1	-5.8	17.2	76.6*
O=C(CCN1C(=O)c2cccc3cccc(c23)C1=O)Nc1ccon1	6.3	33.5	-16.3
CC(C)CC(C(=O)NC(C)(C)C)N(Cc1cccs1)C(=O)c1snc(C(N)=O)c1N (stereo unspecified)	6.3	21.6	-4.2
CC(C)(C)n1nnnc1C(c1ccc(F)cc1)N(Cc1ccc(F)cc1)Cc1ccco1 (stereo unspecified)	1.7	/	/
CC(C)c1ccccc1NC(=S)N1CCN(Cc2ccc3c(c2)OCO3)CC1	48.1*	9.8	9.3
